Data set [1] is described as follows: Inhibition of soybean LOX using arachidonic acid as substrate incubated for 5 mins. Further details: species or system Glycine max. The method in brief: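 Soybean lipoxygenase in assay buffer, compounds at 10⁻⁴–10⁻⁸ M from DMSO stocks, triplicate. Reaction started with arachidonic acid and shaken 5 min. Chromogen added, shaken 5 min more, absorbance read at 490 nm. Blanks were buffer + AA. % inhibition computed with chromogen extinction coefficient 9.47 mM⁻¹.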

Data set [2] concerns the target Prostaglandin G/H synthase 1 (Homo sapiens) (UniProt P23219). Nature of the data set: Inhibition of COX1 in human whole blood assessed as reduction in calcium ionophore-stimulated TXB2 production by ELISA. Format: tissue-based. On the technique in general: In an ELISA, binding on a coated surface is turned into a signal by an enzyme label.
A short description of data set [3]: Cmax in Swiss albino mouse at 10 mg/kg, ip measured upto 24 hrs by LC-MS analysis. The format is ADME, organism-based. As to conditions: in vivo. Also noted: route intraperitoneal, dose 10 mg/kg, time <=24. The method in brief: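 Swiss albino mice (25−35 g), either sex, 10 groups of three. 10 mg/kg suspended in 0.1% CMC, given i.p. Ketamine anaesthesia (50 mg/kg i.p.). Jugular vein blood taken at 30, 45, 60 min and 2, 3, 4, 6, 8, 11, 24 h into heparinised tubes, triplicate samples per time point.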

The target of data set [4] is T1, Prostaglandin G/H synthase 1 (Ovis aries) (UniProt P05979).
T1 sequence (whole entry): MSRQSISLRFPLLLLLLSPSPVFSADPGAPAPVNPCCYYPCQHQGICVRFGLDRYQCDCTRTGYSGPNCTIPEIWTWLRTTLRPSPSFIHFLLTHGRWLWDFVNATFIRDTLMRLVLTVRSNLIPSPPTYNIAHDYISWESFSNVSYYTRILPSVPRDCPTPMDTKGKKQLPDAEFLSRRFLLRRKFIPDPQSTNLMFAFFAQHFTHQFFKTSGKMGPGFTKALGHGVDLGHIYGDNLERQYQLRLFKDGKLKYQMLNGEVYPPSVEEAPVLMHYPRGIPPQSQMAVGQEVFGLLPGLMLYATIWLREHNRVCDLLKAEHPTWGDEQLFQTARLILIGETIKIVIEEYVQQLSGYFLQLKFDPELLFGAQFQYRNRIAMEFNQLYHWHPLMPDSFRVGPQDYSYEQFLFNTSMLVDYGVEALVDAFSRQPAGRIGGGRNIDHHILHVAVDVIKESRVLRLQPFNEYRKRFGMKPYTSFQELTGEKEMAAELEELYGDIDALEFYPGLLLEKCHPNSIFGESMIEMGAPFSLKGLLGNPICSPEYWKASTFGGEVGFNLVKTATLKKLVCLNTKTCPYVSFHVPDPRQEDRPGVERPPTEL
Nature of the data set: Binding affinity to ovine COX-1 assessed as change in entropy by isothermal titration calorimetry. An outline of the steps:
(§1)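 ITC at 25 °C in 0.1 M Tris buffer. Ligand at 100 μM in DMSO:Tris (1:9) titrated from a syringe stirred at 500 rpm into enzyme in the sample cell, 120 s spacing. 40 × 1 μL injections, except COX-1 at 20 × 2 μL. Buffer-only control titrations were subtracted.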
On the technique in general: ITC needs no label: the signal is the heat of the interaction.

For data set [5], the system named is Glycine max. Nature of the data set: Binding affinity to soybean 5-LOX assessed as change in entropy by isothermal titration calorimetry. An outline of the steps: as §1
The target in data set [6] is T2, Albumin (Homo sapiens, UniProt P02768). Nature of the data set: Binding affinity to HSA assessed as association constant at equilibrium by isothermal titration calorimetry.
T2 sequence (P02768 whole entry): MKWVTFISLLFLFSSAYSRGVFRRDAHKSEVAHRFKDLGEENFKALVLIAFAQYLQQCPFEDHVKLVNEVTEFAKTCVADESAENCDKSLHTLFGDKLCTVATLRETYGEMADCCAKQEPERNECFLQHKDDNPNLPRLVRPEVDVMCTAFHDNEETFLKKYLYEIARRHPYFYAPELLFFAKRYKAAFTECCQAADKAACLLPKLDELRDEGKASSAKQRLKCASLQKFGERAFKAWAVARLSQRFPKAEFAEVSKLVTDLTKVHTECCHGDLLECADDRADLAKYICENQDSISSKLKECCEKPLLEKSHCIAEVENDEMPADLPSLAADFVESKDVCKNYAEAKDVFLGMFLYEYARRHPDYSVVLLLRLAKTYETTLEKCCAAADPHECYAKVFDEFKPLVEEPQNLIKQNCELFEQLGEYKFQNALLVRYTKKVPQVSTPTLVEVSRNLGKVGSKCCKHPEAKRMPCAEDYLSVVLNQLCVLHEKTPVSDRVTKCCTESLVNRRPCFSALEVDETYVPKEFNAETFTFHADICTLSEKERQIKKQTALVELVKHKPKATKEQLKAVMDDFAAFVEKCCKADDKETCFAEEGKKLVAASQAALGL
For data set [7], the target named is T2, Albumin. Put plainly: Binding affinity to HSA assessed as change in enthalpy by isothermal titration calorimetry.
Data set [8] has as its target T2, Albumin. Nature of the data set: Binding affinity to HSA assessed as change in entropy by isothermal titration calorimetry. The method in brief:
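Isothermal titration calorimetry at 25 °C. Ligand at 100 μM in DMSO:0.1 M Tris buffer (1:9), loaded in the syringe and stirred at 500 rpm. HSA (0.05 g per mL Tris buffer) placed in the sample cell. Forty 1 μL injections at 120 s intervals. Heats corrected with control titrations: ligand into buffer, and buffer into protein. Binding parameters fitted with a single-site model (Q = nΘMtΔHVo).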

Data set [9] concerns Mus musculus. Nature of the data set: Analgesic activity in Swiss albino mouse assessed as inhibition of acetic acid-induced writhing at 5 mg/kg, ip preincubated for 30 mins with L-arginine followed by compound addition for 30 mins prior to acetic acid challenge and measured after 30 mins. The format is functional, organism-based. As to conditions: time 60.0 min.
For data set [10], the system named is Mus musculus. Put plainly: Sedative activity in Swiss albino mouse at 300 mg/kg, po after 1 hr. The following applies: in vivo. Format: ADME, organism-based. An outline of the steps:
(§2)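 Acute oral toxicity in Swiss albino mice fasted 4 h, three per group, vehicle control group alongside. Single 300 mg/kg oral dose, continuous observation for 4 h, then periodic checks over 14 days.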

The test system of data set [11] is Mus musculus. Put plainly: Sedative activity in Swiss albino mouse at 300 mg/kg, po after 2 hrs. As to conditions: in vivo. Format: ADME, organism-based. An outline of the steps: as §2
Data set [12] addresses T1, Prostaglandin G/H synthase 1 (Ovis aries).
For data set [13], the system named is Glycine max.
Data set [14] addresses T1, Prostaglandin G/H synthase 1 (Ovis aries). This is another data set of the same source.
Data set [15] concerns the target T3, Prostaglandin G/H synthase 2 (Homo sapiens) (UniProt P35354).
T3 sequence (whole entry): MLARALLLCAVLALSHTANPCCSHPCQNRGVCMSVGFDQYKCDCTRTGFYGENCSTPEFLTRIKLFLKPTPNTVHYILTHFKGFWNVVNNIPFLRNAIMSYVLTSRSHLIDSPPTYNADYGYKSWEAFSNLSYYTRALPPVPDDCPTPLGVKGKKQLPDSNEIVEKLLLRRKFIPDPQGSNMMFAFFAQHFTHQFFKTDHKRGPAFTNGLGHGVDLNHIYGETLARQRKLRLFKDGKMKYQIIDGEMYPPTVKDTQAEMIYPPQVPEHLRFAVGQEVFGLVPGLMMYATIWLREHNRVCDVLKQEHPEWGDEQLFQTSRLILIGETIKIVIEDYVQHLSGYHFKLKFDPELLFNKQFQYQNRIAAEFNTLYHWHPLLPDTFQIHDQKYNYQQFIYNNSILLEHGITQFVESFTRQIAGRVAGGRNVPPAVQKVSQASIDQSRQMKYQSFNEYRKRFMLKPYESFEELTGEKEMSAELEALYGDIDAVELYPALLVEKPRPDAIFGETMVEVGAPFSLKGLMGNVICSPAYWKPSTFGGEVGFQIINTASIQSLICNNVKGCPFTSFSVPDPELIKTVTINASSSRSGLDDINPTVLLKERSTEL

For data set [16], the system named is Glycine max. This is another data set of the same source.

Structures are written as SMILES. pIC50: −log10 of the molar value. Calls of active or inactive are those of the source. The calls are words filed in the database; no cut-off is given here.

Prostaglandin G/H synthase 1 (Homo sapiens), sequence (P23219 whole entry): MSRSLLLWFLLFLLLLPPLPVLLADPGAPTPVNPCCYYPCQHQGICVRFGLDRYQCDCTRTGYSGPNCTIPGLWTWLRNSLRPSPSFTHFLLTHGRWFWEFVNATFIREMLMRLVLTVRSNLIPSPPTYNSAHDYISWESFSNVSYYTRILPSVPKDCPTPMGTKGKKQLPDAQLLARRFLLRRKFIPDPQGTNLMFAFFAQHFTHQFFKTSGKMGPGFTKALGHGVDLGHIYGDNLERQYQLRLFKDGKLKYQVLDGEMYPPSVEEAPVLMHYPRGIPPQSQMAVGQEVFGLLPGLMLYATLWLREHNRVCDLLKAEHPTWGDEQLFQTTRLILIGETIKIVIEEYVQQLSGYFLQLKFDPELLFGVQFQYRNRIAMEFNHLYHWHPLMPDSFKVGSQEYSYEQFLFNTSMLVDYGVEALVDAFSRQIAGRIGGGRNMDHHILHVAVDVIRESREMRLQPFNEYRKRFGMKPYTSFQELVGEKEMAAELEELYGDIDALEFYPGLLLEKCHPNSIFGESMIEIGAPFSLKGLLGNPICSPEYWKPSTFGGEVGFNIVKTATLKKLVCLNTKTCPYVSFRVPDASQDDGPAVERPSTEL

A word on the pIC50: it is the IC50 on a negative log10 scale, so that one unit is a factor of ten. Read a high pIC50 as a low IC50. A word on the Cmax: it is the highest concentration seen after dosing. Take `O=C(O)Cn1nncc1CO[C@@H](C(=O)O)[C@@H](OCc1cnnn1CC(=O)O)C(=O)O`: the pIC50 in [1] is 8.15. Further, the Activity in data set [2] is 1.6 ng/mL; in the data set with Mus musculus [10] it was “Toxic”; in the data set with Mus musculus [11] it was “Non-Toxic”. Further, the highest concentration (Cmax) in data set [3] was determined as 26000 ng/mL. Also, the TdeltaS is -595 kcal/mol in [4], -2.99 kcal/mol in the data set on Glycine max [5] and -258 kcal/mol at Albumin [8]. Further, the Ka was 11800 M⁻¹ on Albumin [6], 1.64 10^3/M in data set [12] and 1.33 10^5/M with Glycine max [13]. Also, the deltaH is -264 kcal/mol at Albumin [7], -600 kcal/mol in data set [14] and -10.5 kcal/mol in data set [15]. For the same compound, the outcome in the data set on Mus musculus [9] was Active. In the data set with Glycine max [16], the deltaG was -7 kcal/mol.

The record behind these values is ChEMBL document CHEMBL5032505, “Design, Synthesis, and Activity Evaluation of Stereoconfigured Tartarate Derivatives as Potential Anti-inflammatory Agents In Vitro and In Vivo” (J Med Chem, 2021).
